PERK inhibitor: blocks human PERK kinase | Q9NZJ5 | CHO PERK-DD fusion, SEAP luminescence translation reporter | inhibition, % at 5.6 µM | 220,000 tested, 0.17% active;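 active = inhibition above the mean inhibition of all tested compounds plus 3 SD, set separately per screening campaign, cut at about 2.9% in these data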;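 also: PERK kinase domain activated by AP20187 dimerizer at 100 nM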
Target sequence (Q9NZJ5 whole entry, looked up, the tested form may be a part): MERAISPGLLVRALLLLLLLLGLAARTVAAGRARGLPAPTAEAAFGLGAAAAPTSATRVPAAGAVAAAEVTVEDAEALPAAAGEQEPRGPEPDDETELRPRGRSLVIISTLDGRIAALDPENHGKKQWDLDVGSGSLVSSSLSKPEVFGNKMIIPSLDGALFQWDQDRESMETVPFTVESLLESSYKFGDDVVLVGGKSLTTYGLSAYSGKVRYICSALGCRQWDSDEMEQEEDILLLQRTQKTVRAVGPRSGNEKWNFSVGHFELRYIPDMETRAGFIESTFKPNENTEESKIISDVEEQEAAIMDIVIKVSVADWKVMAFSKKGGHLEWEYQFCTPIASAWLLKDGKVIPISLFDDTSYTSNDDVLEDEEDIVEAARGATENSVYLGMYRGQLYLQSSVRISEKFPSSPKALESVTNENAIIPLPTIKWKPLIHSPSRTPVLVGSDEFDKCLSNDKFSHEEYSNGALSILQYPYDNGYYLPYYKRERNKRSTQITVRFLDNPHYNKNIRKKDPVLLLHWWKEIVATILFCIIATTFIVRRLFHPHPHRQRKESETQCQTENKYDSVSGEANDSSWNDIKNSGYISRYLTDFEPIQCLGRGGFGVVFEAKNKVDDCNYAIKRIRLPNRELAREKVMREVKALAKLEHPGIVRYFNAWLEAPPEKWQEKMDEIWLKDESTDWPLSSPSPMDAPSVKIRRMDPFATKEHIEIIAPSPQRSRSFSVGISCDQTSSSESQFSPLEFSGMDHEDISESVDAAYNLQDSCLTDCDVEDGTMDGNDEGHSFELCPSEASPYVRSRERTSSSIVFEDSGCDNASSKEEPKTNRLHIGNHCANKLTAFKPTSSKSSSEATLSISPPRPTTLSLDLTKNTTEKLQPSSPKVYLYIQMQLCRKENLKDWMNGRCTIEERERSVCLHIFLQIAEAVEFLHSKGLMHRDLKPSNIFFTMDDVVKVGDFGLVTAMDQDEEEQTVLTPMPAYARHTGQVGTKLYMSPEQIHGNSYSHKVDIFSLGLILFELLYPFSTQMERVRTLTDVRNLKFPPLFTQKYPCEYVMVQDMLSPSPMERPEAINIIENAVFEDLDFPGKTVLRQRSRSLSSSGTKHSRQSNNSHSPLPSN
Platelet DG rel: modulates dense granule release in human platelets; human platelet-rich plasma, SFLLRN dense granule ATP release, luminescence; inhibition, %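 (compounds screened at 7.5 µM in platelet-rich plasma)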; 300,000 tested, 0.22% active;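 active = mean replicate score, as percent of positive control, at or above 50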
STAT1 inh: inhibitors of IFN-gamma induced STAT1 signaling; AID 920; inhibition, % at 5.5 µM; NIH 3T3 STAT1-luciferase reporter, luminescence; 200,000 tested, 0.35% active;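 active = inhibition above a set limit, the mean inhibition across all tested compounds plus 3 SD, cut at about 34% in these data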
STAT3 inh-1: inhibitors of IL-6 induced STAT3 signaling. inhibition, % at 5.5 µM. AID 862. U3A cells, IL-6 STAT3-luciferase reporter, luminescence; host cell line lacks STAT1. 190,000 tested, 0.89% active;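 active = inhibition above the mean inhibition across all screened compounds plus 3 SD, cut at about 44% in these data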
STAT3 activator: activators of IL-6 induced STAT3 signaling | U3A cells, IL-6 STAT3-luciferase reporter, luminescence; 100% = signal with IL-6 EC80 alone | activation (% of control), % at 5.6 µM | 190,000 tested, 0.91% active | AID 871;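 active = activation above the screen-wide mean of compound activation plus 3 SD, cut at about 130% in these data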
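System – human U3A cells carrying STAT3-luciferase construct · Probe or stimulus – Interleukin-6, 33 ng/mL · Schedule – compound 1 h, then IL-6 6 h at 37 °C · Signal – luminescence from STAT3-driven luciferase reporter · Evaluation – percent of IL-6-only median luminescence · Benchmarks – IL-6-only high control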
STAT3 inh-2: confirmation of STAT3 signaling inhibitors | shares compounds with STAT3 inh-1 | U3A cells, IL-6 STAT3 luciferase reporter, luminescence; cell line lacks STAT1 | inhibition, % at 5.7 µM | 1,200 tested, 45% active | AID 1265;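 active = inhibition above the hit cutoff computed for the primary STAT3 screen, cut at about 44% in these data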
NFkB inh STAT3ct: inhibits NF-kappaB, counter-screen to STAT3 inhibitors; shares compounds with STAT3 inh-1; HEK293T NF-kB luciferase reporter, TNF-alpha induced; inhibition, % at 5.7 µM; 1,200 tested, 36% active;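 active = inhibition above the mean of solvent-only control wells plus 3 SD, cutoff set per campaign, cut at about 13% in these data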
STAT1 inh 2: STAT1 inhibition in STAT3 inhibitor counter-screen | NIH 3T3 STAT1-luciferase reporter, IFN-gamma induced, luminescence | shares compounds with STAT3 inh-1 | inhibition, % at 5.7 µM | AID 1317 | 1,200 tested, 27% active;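 active = inhibition above the mean plus 3 SD of solvent-only control wells, limit set per screening run, cut at about 16% in these data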
A number is an active result; . = inactive; / = no result given. Rows were chosen to be rich in hits. Some 1.4% of all compounds tested hit in one or more screens of this group.

SMILES	PERK inhibitor	Platelet DG rel	STAT1 inh	STAT3 inh-1	STAT3 activator	STAT3 inh-2	NFkB inh STAT3ct	STAT1 inh 2
Cc1cccc(CN2C(=O)c3ccccc3Sc3ccc(C(=O)O)cc32)c1	.	.	/	/	/	/	/	/
Cc1cc(C)n(-c2nnc3n2N=C(c2ccccc2)CS3)n1	.	.	.	.	.	/	/	/
COc1ccc(C(=O)Nc2ccc(-c3ccc(C)o3)cc2)cc1S(=O)(=O)N1CCOCC1	.	/	.	70.2	.	71.3	28.3	.
CCc1ccc(N(C(=O)c2csnn2)C(C(=O)NC(C)(C)C)c2cccnc2)cc1 (stereo not drawn)	.	.	.	.	.	/	/	/
Cc1ccc(-c2cn(-c3ccccc3)c3[n+]2CCCS3)cc1	.	.	.	57.4	.	50.2	.	27.6
CC(=O)Oc1ccc(-c2cc3ccccc3oc2=O)cc1	/	.	/	/	/	/	/	/
CCOc1nc2c(c(=O)n(C)c(=O)n2C)n1Cc1ccccc1Cl	.	.	.	46	.	.	.	.
Cc1ccc(O)c(-c2cc(-c3cccc(F)c3)n[nH]2)c1	.	.	.	.	.	/	/	/
O=C(/C=C/Nc1ccccc1F)c1cccs1	.	.	.	61	.	.	16	.
c1ccc(-c2ncc(-c3ccn[nH]3)s2)cc1	.	.	.	46.2	.	.	.	.
CCCCOC(=O)c1[nH]c2c(c1C)C(=O)CC(c1cc(OC)c(OC)c(OC)c1)C2 (stereo not drawn)	.	.	.	53	.	63	23	24
O=C(c1ccccc1)N1CCC(c2nc(-c3ccc(S(=O)(=O)NCC4CCCO4)cc3)no2)CC1 (stereo not drawn)	.	.	.	69.4	.	.	22.0	27.4
CN(C)S(=O)(=O)c1ccc(C(=O)Nc2nc(-c3cccs3)cs2)cc1	.	.	.	53	.	44	.	.
NC(=O)CSc1cn(Cc2ccccc2)c2ccccc12	.	.	.	.	.	/	/	/
COc1ccc(NC(=O)c2cc(S(=O)(=O)N3CCOCC3)cn2C)cc1Cl	/	.	/	/	/	/	/	/
CC1CC(C)CN(C(=O)Cc2c(C(=O)O)[nH]c3ccc(Cl)cc23)C1 (stereo not drawn)	.	.	.	.	.	/	/	/
Cc1cc(C)n(-c2ccc(C(=O)Nc3cccc(S(=O)(=O)N4CCCC4)c3)cc2)n1	.	.	.	44.4	.	.	.	.
CC(=O)Nc1cc(NC(C)=O)cc(C(=O)OCC(=O)c2ccc3c(c2)OCO3)c1	/	.	/	/	/	/	/	/
Cc1nn(-c2ccccc2)c(C)c1C(=O)OCC(=O)c1c(N)n(CC(C)C)c(=O)n(C)c1=O	.	.	.	44	.	66	14	.
O=C(Nc1ccc(Cl)c(S(=O)(=O)N2CCOCC2)c1)c1ccc(OCC2CCCO2)cc1 (stereo not drawn)	.	.	.	54.3	.	61.0	21.6	.
O=C(c1ccco1)N1CCN(C(=O)c2cc(-c3ccccc3)nc3ccccc23)CC1	.	.	.	.	.	/	/	/
O=C(Nc1ncnc2c1ncn2C1OC(COC(=O)c2ccccc2)C(F)C1O)c1ccccc1 (stereo not drawn)	.	.	.	.	.	/	/	/
Cc1cc(C)c(NC(=O)C2CCCO2)c(C)c1 (stereo not drawn)	/	.	/	/	/	/	/	/
CCc1ccc(NC(=O)c2ccc(C3SCC(=O)N3CCc3ccccc3)cc2)cc1 (stereo not drawn)	.	.	.	46	.	48	15	.
Cc1ccc(CSc2nc3ncccc3[nH]2)cc1	.	.	.	48	.	.	.	.
COc1ccc(/C=N/Nc2nc3ccccc3s2)cc1O	.	54	.	60	.	.	.	.
COc1cc(C(=O)NCCCC2CCCC2)ccc1OC1CCN(C(C)=O)CC1	/	.	/	/	/	/	/	/
CCOc1ccccc1OCCCNCc1ccco1	.	.	.	.	.	/	/	/

Screens: PubChem, several laboratories
